This is an account of results in ChEMBL document CHEMBL1135142, “Synthesis and in vitro evaluation of N,N'-diphenyl and N-naphthyl-N'-phenylguanidines as N-methyl-D-aspartate receptor ion-channel ligands” (Bioorg Med Chem Lett, 2002).

In one data set the target is Glutamate NMDA receptor. Briefly: In vitro binding to N-methyl-D-aspartate glutamate receptor using [3H]MK-801 (1 nM) and rat brain membrane suspensions. The essentials:
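Test compounds displaced the radioligand, and IC₅₀ values were read from displacement curves. Ki was calculated from IC₅₀ by the Cheng–Prusoff method. Values are means of at least three experiments, with standard deviation.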

The nature of data set [1]: Partition coefficient (logP). The class given is physicochemical. The following applies: octanol/water. Put shortly:
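Lipophilicity (log P) estimated by HPLC analysis.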

SMILES strings stand for the structures.

On to `COc1cccc(N(C)C(=N)Nc2cccc3ccccc23)c1`, for which, at Glutamate NMDA receptor, the inhibition constant (Ki) was 43.5 nM. In addition, in data set [1], the logP came to 2.26.

Consider `COc1cccc(N(C)C(=N)Nc2cc(SC)ccc2Cl)c1`, for which, on Glutamate NMDA receptor, the Ki amounted to 5.2 nM. This molecule also yielded a log partition coefficient (logP) in data set [1] of 2.34.

In turn, `CN(C(=N)Nc1cccc2ccccc12)c1cccc(I)c1` displayed a Ki on Glutamate NMDA receptor of 4.65 nM. This molecule returned a lipophilicity (logP) in data set [1] of 2.94.

`CSc1cccc(N(C)C(=N)Nc2cc(SC)ccc2Cl)c1` [CNS-5161] yielded a Ki at Glutamate NMDA receptor of 1.87 nM. The molecule further returned a log partition coefficient (logP) in data set [1] of 2.68.

`CCc1cccc(N(C)C(=N)Nc2cc(SC)ccc2Cl)c1`: affinity at Glutamate NMDA receptor was put at a Ki of 6.28 nM. The molecule further returned a log partition coefficient (logP) in data set [1] of 3.

`CSc1ccc(Cl)c(NC(=N)N(C)c2cccc(F)c2)c1` returned a logP in data set [1] of 2.34.

As for `CSc1ccc(Cl)c(NC(=N)N(C)c2cccc(I)c2)c1`, affinity on Glutamate NMDA receptor was put at a Ki of 3.48 nM. Further, the log partition coefficient (logP) in data set [1] was found to be 2.91.

`CN(C(=N)Nc1cccc2ccccc12)c1cccc(F)c1`: the Ki on Glutamate NMDA receptor was determined as 839 nM. The same molecule registered a lipophilicity (logP) in data set [1] of 2.31.

Molecule `CSc1ccc(Cl)c(NC(=N)N(C)c2cc(C)cc(C)c2)c1` registered a Ki on Glutamate NMDA receptor of 14 nM. Also, the logP in data set [1] was 3.12.

On to `Cc1cc(C)cc(N(C)C(=N)Nc2cccc3ccccc23)c1`, for which affinity on Glutamate NMDA receptor was put at a Ki of 21.9 nM. Moreover, the logP in data set [1] was found to be 2.94.
